According to ChEMBL document CHEMBL1144069, “Cytotoxic activities of hypocretenolides from Leontodon hispidus” (J Nat Prod, 1999):
The source made the active and inactive calls.

Legend:
Format in all cases: functional, cell-based
GTB = experiment: Cytotoxicity against human GTB cells at 0.01 to 2.0 uM after 5 hrs by MTT assay
Procedure, shortened: (§1)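 Leukemic cells at 0.5 × 10^6 cells/mL in RPMI were exposed to 0.01–2.00 µM compound (0.1% final DMSO) at 37 °C and 5% CO2. Viability was measured as MTT formazan, dissolved in DMSO and read at 550 and 630 nm. Three wells per point, on three separate days (n = 9). IC50 was taken graphically from per-experiment dose curves.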

HL-60 = experiment: Cytotoxicity against human HL-60 cells at 0.01 to 2.0 uM after 5 hrs by MTT assay; procedure, shortened: as §1
A-431 [1] = experiment: Cytotoxicity against human A431 cells at 0.25 to 2.0 uM after 24 hrs by [3H]thymidine incorporation assay
Procedure, shortened: (§2)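 Adherent tumor cells (100 µL at 1 × 10^6 cells/mL) were overlaid with 100 µL of medium containing compound in the 0.25–4.00 µM range (0.1% final DMSO). The medium control had no compound. Cells were incubated for 24, 48 or 72 h at 37 °C and 5% CO2, then pulsed 24 h with 3H-thymidine. They were harvested onto glass filters and counted by liquid scintillation. Three wells per point, on three separate days (n = 9). IC50 was taken graphically.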

A-431 [2] = experiment: Cytotoxicity against human A431 cells at 0.25 to 2.0 uM after 48 hrs by [3H]thymidine incorporation assay; procedure, shortened: as §2
A-431 [3] = experiment: Cytotoxicity against human A431 cells at 0.25 to 2.0 uM after 72 hrs by [3H]thymidine incorporation assay; procedure, shortened: as §2
HEp-2 [4] = experiment: Cytotoxicity against human HEP2 cells at 0.25 to 2.0 uM after 24 hrs by [3H]thymidine incorporation assay; procedure, shortened: as §2
HEp-2 [5] = experiment: Cytotoxicity against human HEP2 cells at 0.25 to 2.0 uM after 48 hrs by [3H]thymidine incorporation assay; procedure, shortened: as §2
HEp-2 [6] = experiment: Cytotoxicity against human HEP2 cells at 0.25 to 2.0 uM after 72 hrs by [3H]thymidine incorporation assay; procedure, shortened: as §2
MCF7 [7] = experiment: Cytotoxicity against human MCF7 cells at 0.25 to 2.0 uM after 24 hrs by [3H]thymidine incorporation assay; procedure, shortened: as §2
MCF7 [8] = experiment: Cytotoxicity against human MCF7 cells at 0.25 to 2.0 uM after 48 hrs by [3H]thymidine incorporation assay; procedure, shortened: as §2
MCF7 [9] = experiment: Cytotoxicity against human MCF7 cells at 0.25 to 2.0 uM after 72 hrs by [3H]thymidine incorporation assay; procedure, shortened: as §2
OVCAR-3 [10] = experiment: Cytotoxicity against human OVCAR-3 cells at 0.25 to 2.0 uM after 24 hrs by [3H]thymidine incorporation assay; procedure, shortened: as §2
OVCAR-3 [11] = experiment: Cytotoxicity against human OVCAR-3 cells at 0.25 to 2.0 uM after 48 hrs by [3H]thymidine incorporation assay; procedure, shortened: as §2
OVCAR-3 [12] = experiment: Cytotoxicity against human OVCAR-3 cells at 0.25 to 2.0 uM after 72 hrs by [3H]thymidine incorporation assay; procedure, shortened: as §2
SK-MEL-28 [13] = experiment: Cytotoxicity against human SK MEL28 cells at 0.25 to 2.0 uM after 24 hrs by [3H]thymidine incorporation assay; procedure, shortened: as §2
SK-MEL-28 [14] = experiment: Cytotoxicity against human SK MEL28 cells at 0.25 to 2.0 uM after 48 hrs by [3H]thymidine incorporation assay; procedure, shortened: as §2
SK-MEL-28 [15] = experiment: Cytotoxicity against human SK MEL28 cells at 0.25 to 2.0 uM after 72 hrs by [3H]thymidine incorporation assay; procedure, shortened: as §2
SK37 [16] = experiment: Cytotoxicity against human SK37 cells at 0.25 to 2.0 uM after 24 hrs by [3H]thymidine incorporation assay; procedure, shortened: as §2
SK37 [17] = experiment: Cytotoxicity against human SK37 cells at 0.25 to 2.0 uM after 48 hrs by [3H]thymidine incorporation assay; procedure, shortened: as §2
SK37 [18] = experiment: Cytotoxicity against human SK37 cells at 0.25 to 2.0 uM after 72 hrs by [3H]thymidine incorporation assay; procedure, shortened: as §2
SW872 [19] = experiment: Cytotoxicity against human SW872 cells at 0.25 to 2.0 uM after 24 hrs by [3H]thymidine incorporation assay
Procedure, shortened: (§3)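 Adherent tumour cells at 1 × 10^6 cells/mL (100 µL per well) overlaid with an equal volume of medium carrying test substance across 0.25–4.00 µM. Medium-only controls. Incubated 24, 48 or 72 h at 37 °C, 5% CO2, then pulsed 24 h with 3H-thymidine and harvested onto glass filters for scintillation counting. Final DMSO 0.1%. Triplicate wells, three days (n = 9). IC50 read graphically from each experiment's dose curve.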

SW872 [20] = experiment: Cytotoxicity against human SW872 cells at 0.25 to 2.0 uM after 48 hrs by [3H]thymidine incorporation assay; procedure, shortened: as §3
SW872 [21] = experiment: Cytotoxicity against human SW872 cells at 0.25 to 2.0 uM after 72 hrs by [3H]thymidine incorporation assay; procedure, shortened: as §3
ZR-75-1 [22] = experiment: Cytotoxicity against human ZR-75-1 cells at 0.25 to 2.0 uM after 24 hrs by [3H]thymidine incorporation assay; procedure, shortened: as §3
ZR-75-1 [23] = experiment: Cytotoxicity against human ZR-75-1 cells at 0.25 to 2.0 uM after 48 hrs by [3H]thymidine incorporation assay; procedure, shortened: as §3
ZR-75-1 [24] = experiment: Cytotoxicity against human ZR-75-1 cells at 0.25 to 2.0 uM after 72 hrs by [3H]thymidine incorporation assay; procedure, shortened: as §3

Measured: Activity

C=C1C(=O)O[C@]23C[C@H]1CCC(CO[C@H]1O[C@@H](CO)[C@H](O)[C@@H](O)[C@@H]1O)=C2C(=O)C=C3C
inactive: all assays above
